From ChEMBL document CHEMBL2424598, “Identification and optimization of pteridinone Toll-like receptor 7 (TLR7) agonists for the oral treatment of viral hepatitis” (J Med Chem, 2013)

What was measured:
[1] = target: T1, Toll-like receptor 7 (Homo sapiens) (UniProt Q9NYK1); experiment: Agonist activity at TLR7-mediated IFNalpha production in human PBMC assessed as minimum concentration of compound necessary to generate >3 fold of cytokine levels relative to control
T1 sequence (whole entry): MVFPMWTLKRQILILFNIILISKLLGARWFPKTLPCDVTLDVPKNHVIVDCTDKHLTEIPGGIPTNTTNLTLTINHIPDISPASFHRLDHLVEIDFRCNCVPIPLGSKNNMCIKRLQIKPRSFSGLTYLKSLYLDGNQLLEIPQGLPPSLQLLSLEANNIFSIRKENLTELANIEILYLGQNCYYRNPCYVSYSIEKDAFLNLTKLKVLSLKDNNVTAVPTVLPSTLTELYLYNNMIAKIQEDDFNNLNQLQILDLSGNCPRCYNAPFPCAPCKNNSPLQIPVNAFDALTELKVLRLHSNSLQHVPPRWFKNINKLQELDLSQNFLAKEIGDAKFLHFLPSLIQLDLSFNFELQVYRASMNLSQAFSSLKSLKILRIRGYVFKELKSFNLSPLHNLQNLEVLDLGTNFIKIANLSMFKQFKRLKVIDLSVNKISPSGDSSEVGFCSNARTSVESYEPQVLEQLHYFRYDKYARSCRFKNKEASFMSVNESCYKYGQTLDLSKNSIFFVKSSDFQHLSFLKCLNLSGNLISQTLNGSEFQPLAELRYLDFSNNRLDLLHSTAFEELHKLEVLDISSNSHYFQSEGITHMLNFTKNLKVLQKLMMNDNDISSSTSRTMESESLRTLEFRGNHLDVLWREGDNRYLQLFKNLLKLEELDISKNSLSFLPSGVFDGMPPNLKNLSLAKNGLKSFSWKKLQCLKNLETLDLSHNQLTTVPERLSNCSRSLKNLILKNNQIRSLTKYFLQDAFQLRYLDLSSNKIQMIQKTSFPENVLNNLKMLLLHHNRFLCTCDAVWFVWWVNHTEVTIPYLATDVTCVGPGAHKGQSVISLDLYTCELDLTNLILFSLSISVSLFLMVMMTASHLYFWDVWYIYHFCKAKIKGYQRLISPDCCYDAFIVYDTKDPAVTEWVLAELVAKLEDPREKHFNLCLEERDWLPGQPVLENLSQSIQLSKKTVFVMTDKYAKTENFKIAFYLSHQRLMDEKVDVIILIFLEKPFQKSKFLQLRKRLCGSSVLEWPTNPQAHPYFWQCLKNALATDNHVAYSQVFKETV
Summary of the method: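 Cryopreserved PBMCs from leukapheresis of a single healthy human donor, chosen as a consistent, robust responder to TLR7 agonist stimulation. Cells were incubated with compound for 24 h over an eight-point concentration range. Secreted IFN-α was measured to build dose-response curves. MEC was taken as the lowest concentration giving cytokine levels ≥3-fold over untreated control cultures.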

[2] = organism: Homo sapiens; experiment: Selectivity ratio of MEC for TLR8-mediated TNFalpha production in human PBMC to MEC for TLR7-mediated IFNalpha production in human PBMC
Summary of the method: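 Cryopreserved human PBMCs came from leukapheresis of a single healthy donor selected as a consistent responder. Cells were incubated with compound for 24 h over an eight-point concentration range, and cytokine release was measured. MEC is the lowest concentration giving cytokine levels at least 3-fold above untreated cultures, determined per cytokine.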

[3] = Lipophilicity, log D of the compound; assay type: physicochemical; details: octanol/water

SMILES: CCCCOc1nc(N)c2c(n1)N(Cc1ccc(CN3CCCC3)cc1)C(C)C(=O)N2 (configuration not stated)
- MEC [1]: 10 nM
- Ratio [2]: 30

SMILES: CCCCCc1nc(N)c2c(n1)N(Cc1cccc(CN3CCCC3)c1)CC(=O)N2
- MEC [1]: 320 nM
- Ratio [2]: 30

SMILES: CCCCOc1nc(N)c2[nH]c(=O)c(=O)n(Cc3ccc(CN4CCCC4)cc3)c2n1
- MEC [1]: 0.32 nM
- Ratio [2]: 10

SMILES: COCCNc1nc(N)c2c(n1)N(Cc1cccc(CN3CCCC3)c1)CC(=O)N2
- MEC [1]: 1000 nM
- Ratio [2]: 10

SMILES: CCC(CC)COc1nc(N)c2c(n1)N(Cc1cccc(CN3CCCC3)c1)CC(=O)N2
- MEC [1]: 10 nM
- Ratio [2]: 30

SMILES: CCCCOc1nc(N)c2[nH]c(=O)n(Cc3cccc(CN4CCCC4)c3)c2n1
- MEC [1]: 0.03 nM

SMILES: CCCN(C)C(=O)c1nc(N)c2[nH]c(=O)c(=O)n(Cc3cccc(CN4CCCC4)c3)c2n1
- MEC [1]: 1000 nM
- Ratio [2]: 10

SMILES: COCCOc1cc2c(c(N)n1)NC(=O)CN2Cc1ccc(CN2CCCC2)cc1
- MEC [1]: 0.32 nM
- Ratio [2]: 10

SMILES: CCCCOc1nc(N)c2c(n1)N(Cc1ccc(-c3cccc(CN4CCCC4)c3)cc1)CC(=O)N2
- MEC [1]: 3 nM
- Ratio [2]: 10

SMILES: CCCCOc1nc(N)c2c(n1)N(Cc1cccc(CN3CCCC3)c1)CCC(=O)N2
- MEC [1]: > 10000 nM

SMILES: CCCCNc1nc(N)c2[nH]c(=O)c(=O)n(Cc3cccc(CN4CCCC4)c3)c2n1
- MEC [1]: 3 nM
- Ratio [2]: 30

SMILES: CCCCSc1nc(N)c2c(n1)N(Cc1cccc(CN3CCCC3)c1)CC(=O)N2
- MEC [1]: 100 nM
- Ratio [2]: 30

SMILES: CCCCOc1nc(N)c2c(n1)N1Cc3cccc(CN4CCCC4)c3CC1C(=O)N2 (configuration not stated)
- MEC [1]: 300 nM
- Ratio [2]: 10

SMILES: Nc1nc(OCc2ccccc2)nc2c1NC(=O)CN2Cc1cccc(CN2CCCC2)c1
- MEC [1]: 3000 nM
- Ratio [2]: 3.3

SMILES: CCCCOc1cc2c([nH]c(=O)c(=O)n2Cc2cccc(CN3CCCC3)c2)c(N)n1
- MEC [1]: 30 nM
- Ratio [2]: 10

SMILES: CCCCOc1cc2c(c(N)n1)NC(=O)CN2Cc1ccc(CN2CCCC2)cc1
- MEC [1]: 30 nM
- Ratio [2]: 10

SMILES: CCCCOc1nc(N)c2c(n1)N(C)C(Cc1cccc(CN3CCCC3)c1)C(=O)N2 (configuration not stated)
- MEC [1]: 320 nM
- Ratio [2]: 30

SMILES: CCCCOc1nc(N)c2c(n1)N(Cc1ccc3c(c1)CN(C(C)C)CC3)CC(=O)N2
- MEC [1]: 3 nM
- Ratio [2]: 3

SMILES: CCCCOc1nc(N)c2c(n1)N(Cc1cccc(CN3CCCC3)c1)C(C)C(=O)N2 (configuration not stated)
- MEC [1]: 300 nM
- Ratio [2]: 30

SMILES: CCC[C@H](C)Oc1nc(N)c2c(n1)N(Cc1cccc(CN3CCCC3)c1)CC(=O)N2
- MEC [1]: 3 nM
- Ratio [2]: 33

SMILES: CCCCOc1cc2c([nH]c(=O)c(=O)n2Cc2ccc(CN3CCCC3)cc2)c(N)n1
- MEC [1]: 3 nM
- Ratio [2]: 3

SMILES: CCCCOc1nc(N)c2c(n1)N(Cc1ccccc1CN1CCCC1)CC(=O)N2
- MEC [1]: 100 nM
- Ratio [2]: 100

SMILES: COCCOc1nc(N)c2[nH]c(=O)c(=O)n(Cc3cccc(CN4CCCC4)c3)c2n1
- MEC [1]: 100 nM
- Ratio [2]: 3

SMILES: CCCCOc1nc(N)c2c(n1)N(Cc1cccc(CN3CCCC3)c1)C1(CC1)C(=O)N2
- MEC [1]: 1000 nM
- Ratio [2]: 3

SMILES: Nc1nc(OCC2CCCCC2)nc2c1NC(=O)CN2Cc1cccc(CN2CCCC2)c1
- MEC [1]: 3000 nM
- Ratio [2]: 3.3

SMILES: CCCCOc1nc(N)c2c(n1)N(Cc1ccc(CCCN3CCCC3)nc1)CC(=O)N2
- MEC [1]: 3 nM
- Ratio [2]: 30

SMILES: CCCCNc1nc(N)c2c(n1)N(Cc1cccc(CN3CCCC3)c1)CC(=O)N2
- MEC [1]: 10 nM
- Ratio [2]: 1000

SMILES: CCCCOc1nc(N)c2c(n1)N(Cc1ccc(-c3ccc(CN4CCCC4)cc3)cc1)CC(=O)N2
- MEC [1]: 3 nM
- Ratio [2]: 3.3

SMILES: CCCCOc1cc2c([nH]c(=O)c(=O)n2Cc2ccc(-c3ccc(CN4CCCC4)cc3)cc2)c(N)n1
- MEC [1]: 10 nM
- Ratio [2]: 3

SMILES: CC(C)COc1nc(N)c2c(n1)N(Cc1cccc(CN3CCCC3)c1)CC(=O)N2
- MEC [1]: 10000 nM
- Ratio [2]: 0

SMILES: CCCCOc1nc(N)c2c(n1)N(Cc1ccccc1)CC(=O)N2
- Ratio [2]: 0.3

SMILES: CCCCOc1nc(N)c2c(n1)N(Cc1ccc(CN3CCCC3)cc1)CC(=O)N2
- MEC [1]: 1 nM
- Ratio [2]: 10

SMILES: CCCCOc1nc(N)c2c(n1)N(Cc1ccc3c(c1)CCN(C(C)C)C3)CC(=O)N2
- MEC [1]: 3 nM
- Ratio [2]: 10

SMILES: CCCCOc1nc(N)c2c(n1)NC(Cc1cccc(CN3CCCC3)c1)C(=O)N2 (configuration not stated)
- MEC [1]: > 10000 nM

SMILES: CCCCCOc1nc(N)c2c(n1)N(Cc1cccc(CN3CCCC3)c1)CC(=O)N2
- MEC [1]: 100 nM
- Ratio [2]: 100

SMILES: CCCCOc1nc(N)c2c(n1)N(Cc1cccc(CN3CCOCC3)c1)CC(=O)N2
- MEC [1]: 300 nM
- Ratio [2]: 3.3

SMILES: CCCCOc1nc(N)c2c(n1)N(C)C(Cc1ccc(CN3CCCC3)cc1)C(=O)N2 (configuration not stated)
- MEC [1]: 1000 nM
- Ratio [2]: 10

SMILES: CCCCOc1cc2c(c(N)n1)NC(=O)CN2Cc1cccc(CN2CCCC2)c1
- MEC [1]: 300 nM
- Ratio [2]: 10

SMILES: CCCCOc1nc(N)c2[nH]c(=O)c(=O)n(Cc3cccc(CN4CCCC4)c3)c2n1
- MEC [1]: 3 nM
- Ratio [2]: 33

SMILES: Nc1nc(OCC2CCOCC2)nc2c1NC(=O)CN2Cc1cccc(CN2CCCC2)c1
- MEC [1]: 10 nM
- Ratio [2]: 100

SMILES: CCCCOc1nc(N)c2c(n1)N(Cc1cccc(CN3CCCCC3)c1)CC(=O)N2
- MEC [1]: 30 nM
- Ratio [2]: 3.3

SMILES: Nc1nc(OCCC2CC2)nc2c1NC(=O)CN2Cc1cccc(CN2CCCC2)c1
- MEC [1]: 30 nM
- Ratio [2]: 10

SMILES: CCCCOc1cc2c([nH]c(=O)c(=O)n2Cc2ccc(-c3cccc(CN4CCCC4)c3)cc2)c(N)n1
- MEC [1]: 30 nM
- Ratio [2]: 3

SMILES: CCCN(C)C(=O)c1nc(N)c2c(n1)N(Cc1cccc(CN3CCCC3)c1)CC(=O)N2
- MEC [1]: 1000 nM
- Ratio [2]: 10

SMILES: COCCOc1nc(N)c2c(n1)N(Cc1cccc(CN3CCCC3)c1)CC(=O)N2
- MEC [1]: 10 nM
- Ratio [2]: 1000
- logD [3]: 1
